From ChEMBL document CHEMBL1128718, “2-Substituted penems with amino acid-related side chains: synthesis and antibacterial activity of a new series of beta-lactam antibiotics” (1995)
In brackets after ≈: the same amount, converted by molar mass.

Legend:
Assay type in all cases: functional
Providencia stuartii = experiment: In Vitro Anti Bacterial Activity (MIC90) against 90% of tested clinical Isolates of Providencia stuartii(10)
Procedure, shortened: (§1)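 Over 500 clinical isolates tested in total; the line gives the isolate count. MIC90 for aerobes by dilution in Mueller Hinton 2 medium, inoculum 10⁴ cells/mL, incubated 24 h at 37 °C.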

Listeria monocytogenes = experiment: In Vitro Anti Bacterial Activity (MIC90) against 90% of tested clinical Isolates of Listeria monocytogenes (20); procedure, shortened: as §1
Streptococcus pneumoniae = experiment: In Vitro Anti Bacterial Activity (MIC90) against 90% of tested clinical Isolates of Streptococcus pneumoniae (23)
Staphylococcus aureus [1] = experiment: In vitro antibacterial activity against Sa(II) Staphylococcus aureus ATCC 25923
Procedure, shortened: (§2)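 Panel of standard ATCC strains plus modified strains: methicillin-resistant, hyperpermeable, β-lactamase-producing (TEM1, TEM2, SHV) and β-lactamase-lacking. MIC determined in Mueller Hinton 2 medium, inoculum 10⁴ cells/mL, incubated 24 h at 37 °C.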

Pseudomonas aeruginosa [2] = experiment: In Vitro antibacterial activity against (Pa) Pseudomonas aeruginosa ATCC 27853; procedure, shortened: as §2
Pseudomonas aeruginosa [3] = experiment: In Vitro antibacterial activity against (Pa G242) hyperpermeable Pseudomonas aeruginosa strain; procedure, shortened: as §2
Proteus mirabilis = experiment: In Vitro Anti Bacterial Activity (MIC90) against 90% of tested clinical Isolates of Proteus mirabilis(16); procedure, shortened: as §1
Enterococcus faecium = experiment: In Vitro Anti Bacterial Activity (MIC90) against 90% of tested clinical Isolates of Enterococcus faecium(47); procedure, shortened: as §1
Moraxella catarrhalis = experiment: In Vitro Anti Bacterial Activity (MIC90) against 90% of tested clinical Isolates of Branhamella catarrhalis(27)
Escherichia coli [4] = experiment: In Vitro antibacterial activity against (Ec TEM2) Escherichia coli […] strain; procedure, shortened: as §2
Staphylococcus aureus [5] = experiment: In vitro antibacterial activity against Sa MR(II) homogeneous methicillin resistant Staphylococcus aureus
Procedure, shortened: (§3)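 MIC was determined in Mueller Hinton 2 medium with an inoculum of 10⁴ cells/mL and incubation for 24 h at 37 °C. Strains: Sa(I) is S. aureus ATCC 29213; Sa MR(I) is a heterogeneous methicillin-resistant S. aureus; Sa MR(II) is a homogeneous methicillin-resistant S. aureus.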

[6] = test system: Staphylococcus epidermidis; experiment: In Vitro Anti Bacterial Activity (MIC90) against 90% of tested clinical Isolates of Staphylococcus epidermidis (13); procedure, shortened: as §1
Haemophilus influenzae = experiment: In Vitro Anti Bacterial Activity (MIC90) against 90% of tested clinical Isolates of Haemophilus Influenzae(21)
Procedure, shortened: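 Clinical isolates. MIC90 in Haemophilus Test Medium Base plus Haemophilus Test Medium Supplement, inoculum 10⁴ cells/mL, incubated 24–48 h at 37 °C.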

Klebsiella aerogenes = experiment: In Vitro Anti Bacterial Activity (MIC90) against 90% of tested clinical Isolates of Enterobacter aerogenes(19); procedure, shortened: as §1
Escherichia coli [7] = experiment: In Vitro Anti Bacterial Activity (MIC90) against 90% of tested clinical Isolates of Escherichia coli; procedure, shortened: as §1
Bacteroides fragilis = experiment: In Vitro Anti Bacterial Activity (MIC90) against 90% of tested clinical Isolates of Bacteroides fragilis(15)
Procedure, shortened: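 Anaerobic clinical isolates. MIC90 by dilution in Wilkins-Chalgren agar, inoculum 10⁵ cells/mL, incubated 24–48 h at 37 °C.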

Proteus vulgaris = experiment: In Vitro Anti Bacterial Activity (MIC90) against 90% of tested clinical Isolates of Proteus vulgaris(10); procedure, shortened: as §1
Streptococcus agalactiae = experiment: In Vitro Anti Bacterial Activity (MIC90) against 90% of tested clinical Isolates of Streptococcus agalactiaeB(21)
Clostridium perfringens = experiment: In Vitro Anti Bacterial Activity (MIC90) against 90% of tested clinical Isolates of Clostridium perfringens(27)
Procedure, shortened: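 MIC90 over clinical isolates of this anaerobic species, taken from the MIC distribution. Anaerobes were tested on Wilkins-Chalgren agar with an inoculum of 10⁵ cells/mL and incubated 24–48 h at 37 °C.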

Pseudomonas aeruginosa [8] = experiment: In Vitro antibacterial activity against (Pa) hyperpermeable Pseudomonas aeruginosa […] strain; procedure, shortened: as §2
Providencia rettgeri = experiment: In Vitro Anti Bacterial Activity (MIC90) against 90% of tested clinical Isolates of Providencia rettgeri(10); procedure, shortened: as §1
Yersinia sp. = experiment: In Vitro Anti Bacterial Activity (MIC90) against 90% of tested clinical Isolates of Yersinia species(20); conditions: Yersinia sp. (in: enterobacteria)
Staphylococcus aureus [9] = experiment: In Vitro Anti Bacterial Activity (MIC90) against 90% of tested clinical Isolates of Staphylococcus aureus MV (20)
Staphylococcus aureus [10] = experiment: In vitro antibacterial activity against Sa(I) Staphylococcus aureus ATCC 29213; procedure, shortened: as §3
Morganella morganii = experiment: In Vitro Anti Bacterial Activity (MIC90) against 90% of tested clinical Isolates of Morganella morganii(10); procedure, shortened: as §1
Staphylococcus aureus [11] = experiment: In vitro antibacterial activity against Sa MR(I) heterogeneous methicillin resistant Staphylococcus aureus; procedure, shortened: as §3
Citrobacter freundii = experiment: In Vitro Anti Bacterial Activity (MIC90) against 90% of tested clinical Isolates of Citrobacter freundii(20); procedure, shortened: as §1
Enterococcus faecalis [12] = experiment: In Vitro Anti Bacterial Activity (MIC90) against 90% of tested clinical Isolates of Enterococcus faecalis(47); procedure, shortened: as §1
Staphylococcus aureus [13] = experiment: In Vitro Anti Bacterial Activity (MIC90) against 90% of tested clinical Isolates of Staphylococcus aureus MS (6); procedure, shortened: as §1
Klebsiella pneumoniae = experiment: In Vitro Anti Bacterial Activity (MIC90) against 90% of tested clinical Isolates of Klebsiella pneumoniae(20); procedure, shortened: as §1
Aeromonas = experiment: In Vitro Anti Bacterial Activity (MIC90) against 90% of tested clinical Isolates of Aeromonas species(21); procedure, shortened: as §1
Escherichia coli [14] = experiment: In Vitro antibacterial activity against (Ec TEM1) Escherichia coli […] strain; procedure, shortened: as §2
Pseudomonas aeruginosa [15] = experiment: In Vitro Anti Bacterial Activity (MIC90) against 90% of tested clinical Isolates of Pseudomonas aeruginosa(11); procedure, shortened: as §1
Escherichia coli [16] = experiment: In Vitro antibacterial activity against (Ec DC2) hyperpermeable Escherichia coli strain; procedure, shortened: as §2
Escherichia coli [17] = experiment: In Vitro antibacterial activity against (Ec L) Escherichia coli […] strain; procedure, shortened: as §2
Streptococcus pyogenes = experiment: In Vitro Anti Bacterial Activity (MIC90) against 90% of tested clinical Isolates of Streptococcus pyogenes(31)
[18] = test system: Stenotrophomonas maltophilia; experiment: In Vitro Anti Bacterial Activity (MIC90) against 90% of tested clinical Isolates of Xanthomonas maltophilia(9); procedure, shortened: as §1
Escherichia coli [19] = experiment: In Vitro antibacterial activity against (Ec SHV) Escherichia coli […] strain; procedure, shortened: as §2
[20] = test system: Acinetobacter calcoaceticus subsp. anitratus; experiment: In Vitro Anti Bacterial Activity (MIC90) against 90% of tested clinical Isolates of Acinetobacter anitratus(20); procedure, shortened: as §1
Escherichia coli [21] = experiment: In Vitro antibacterial activity against (Ec) Escherichia coli ATCC 25922; procedure, shortened: as §2
Enterococcus faecalis [22] = experiment: In Vitro antibacterial activity against (Ef) Enterococcus faecalis ATCC 29212; procedure, shortened: as §2

## C[C@@H](O)[C@H]1C(=O)N2C(C(=O)O)=C(CN3CCC[C@H]3C(N)=O)S[C@H]12
Providencia stuartii
  MIC90: 4 µg/mL (≈ 11.7 µM)
Listeria monocytogenes
  MIC90: 0.5 µg/mL (≈ 1.46 µM)
Streptococcus pneumoniae
  MIC90: 0.06 µg/mL (≈ 0.176 µM)
Staphylococcus aureus [1]
  MIC: 0.015 µg/mL (≈ 0.0439 µM)
Pseudomonas aeruginosa [2]
  MIC: 64 µg/mL (≈ 187 µM)
Pseudomonas aeruginosa [3]
  MIC: 2 µg/mL (≈ 5.86 µM)
Proteus mirabilis
  MIC90: 4 µg/mL (≈ 11.7 µM)
Enterococcus faecium
  MIC90: > 64 µg/mL
Moraxella catarrhalis
  MIC90: 0.25 µg/mL (≈ 0.732 µM)
Escherichia coli [4]
  MIC: 2 µg/mL (≈ 5.86 µM)
Staphylococcus aureus [5]
  MIC: 2 µg/mL (≈ 5.86 µM)
[6]
  MIC90: 0.12 µg/mL (≈ 0.352 µM)
Haemophilus influenzae
  MIC90: 4 µg/mL (≈ 11.7 µM)
Klebsiella aerogenes
  MIC90: 16 µg/mL (≈ 46.9 µM)
Escherichia coli [7]
  MIC90: 0.12 µg/mL (≈ 0.352 µM)
Bacteroides fragilis
  MIC90: 16 µg/mL (≈ 46.9 µM)
Proteus vulgaris
  MIC90: 4 µg/mL (≈ 11.7 µM)
Streptococcus agalactiae
  MIC90: 0.03 µg/mL (≈ 0.0879 µM)
Clostridium perfringens
  MIC90: 1 µg/mL (≈ 2.93 µM)
Pseudomonas aeruginosa [8]
  MIC: 1 µg/mL (≈ 2.93 µM)
Providencia rettgeri
  MIC90: 4 µg/mL (≈ 11.7 µM)
Yersinia sp.
  MIC90: 0.25 µg/mL (≈ 0.732 µM)
Staphylococcus aureus [9]
  MIC90: 8 µg/mL (≈ 23.4 µM)
Staphylococcus aureus [10]
  MIC: 0.12 µg/mL (≈ 0.352 µM)
Morganella morganii
  MIC90: 4 µg/mL (≈ 11.7 µM)
Staphylococcus aureus [11]
  MIC: 0.5 µg/mL (≈ 1.46 µM)
Citrobacter freundii
  MIC90: 0.5 µg/mL (≈ 1.46 µM)
Enterococcus faecalis [12]
  MIC90: 8 µg/mL (≈ 23.4 µM)
Staphylococcus aureus [13]
  MIC90: 0.06 µg/mL (≈ 0.176 µM)
Klebsiella pneumoniae
  MIC90: 0.5 µg/mL (≈ 1.46 µM)
Aeromonas
  MIC90: 0.5 µg/mL (≈ 1.46 µM)
Escherichia coli [14]
  MIC: 2 µg/mL (≈ 5.86 µM)
Pseudomonas aeruginosa [15]
  MIC90: > 64 µg/mL
Escherichia coli [16]
  MIC: 2 µg/mL (≈ 5.86 µM)
Escherichia coli [17]
  MIC: 2 µg/mL (≈ 5.86 µM)
Streptococcus pyogenes
  MIC90: 0.06 µg/mL (≈ 0.176 µM)
[18]
  MIC90: > 64 µg/mL
Escherichia coli [19]
  MIC: 2 µg/mL (≈ 5.86 µM)
[20]
  MIC90: 16 µg/mL (≈ 46.9 µM)

## C[C@@H](O)[C@H]1C(=O)N2C(C(=O)O)=C(CN3C[C@H](O)C[C@H]3C(N)=O)S[C@H]12
Providencia stuartii
  MIC90: 4 µg/mL (≈ 11.2 µM)
Listeria monocytogenes
  MIC90: 0.12 µg/mL (≈ 0.336 µM)
Streptococcus pneumoniae
  MIC90: 0.03 µg/mL (≈ 0.0839 µM)
Staphylococcus aureus [1]
  MIC: 0.12 µg/mL (≈ 0.336 µM)
Pseudomonas aeruginosa [2]
  MIC: > 64 µg/mL
Pseudomonas aeruginosa [3]
  MIC: 0.06 µg/mL (≈ 0.168 µM)
Proteus mirabilis
  MIC90: 4 µg/mL (≈ 11.2 µM)
Enterococcus faecium
  MIC90: > 64 µg/mL
Moraxella catarrhalis
  MIC90: 1 µg/mL (≈ 2.8 µM)
Escherichia coli [4]
  MIC: 0.25 µg/mL (≈ 0.7 µM)
Staphylococcus aureus [5]
  MIC: 8 µg/mL (≈ 22.4 µM)
[6]
  MIC90: 1 µg/mL (≈ 2.8 µM)
Haemophilus influenzae
  MIC90: 4 µg/mL (≈ 11.2 µM)
Klebsiella aerogenes
  MIC90: 16 µg/mL (≈ 44.8 µM)
Escherichia coli [7]
  MIC90: 0.015 µg/mL (≈ 0.042 µM)
Bacteroides fragilis
  MIC90: 32 µg/mL (≈ 89.5 µM)
Proteus vulgaris
  MIC90: 4 µg/mL (≈ 11.2 µM)
Streptococcus agalactiae
  MIC90: 0.06 µg/mL (≈ 0.168 µM)
Clostridium perfringens
  MIC90: 0.25 µg/mL (≈ 0.7 µM)
Pseudomonas aeruginosa [8]
  MIC: 0.2 µg/mL (≈ 0.56 µM)
Providencia rettgeri
  MIC90: 4 µg/mL (≈ 11.2 µM)
Yersinia sp.
  MIC90: 0.15 µg/mL (≈ 0.42 µM)
Staphylococcus aureus [9]
  MIC90: > 32 µg/mL
Staphylococcus aureus [10]
  MIC: 0.12 µg/mL (≈ 0.336 µM)
Morganella morganii
  MIC90: 8 µg/mL (≈ 22.4 µM)
Staphylococcus aureus [11]
  MIC: 0.25 µg/mL (≈ 0.7 µM)
Citrobacter freundii
  MIC90: 1 µg/mL (≈ 2.8 µM)
Escherichia coli [21]
  MIC: 0.03 µg/mL (≈ 0.0839 µM)
Enterococcus faecalis [12]
  MIC90: 8 µg/mL (≈ 22.4 µM)
Staphylococcus aureus [13]
  MIC90: 0.12 µg/mL (≈ 0.336 µM)
Klebsiella pneumoniae
  MIC90: 0.5 µg/mL (≈ 1.4 µM)
Enterococcus faecalis [22]
  MIC: 2 µg/mL (≈ 5.6 µM)
Aeromonas
  MIC90: 2 µg/mL (≈ 5.6 µM)
Escherichia coli [14]
  MIC: 0.12 µg/mL (≈ 0.336 µM)
Pseudomonas aeruginosa [15]
  MIC90: > 64 µg/mL
Escherichia coli [16]
  MIC: 0.12 µg/mL (≈ 0.336 µM)
Escherichia coli [17]
  MIC: 0.03 µg/mL (≈ 0.0839 µM)
Streptococcus pyogenes
  MIC90: 0.03 µg/mL (≈ 0.0839 µM)
[18]
  MIC90: > 64 µg/mL
Escherichia coli [19]
  MIC: 0.25 µg/mL (≈ 0.7 µM)
[20]
  MIC90: 16 µg/mL (≈ 44.8 µM)
